Laboratory results as given in ChEMBL document CHEMBL4145545, “Synthesis and structure-activity relationships of asymmetric dimeric β-carboline derivatives as potential antitumor agents” (Eur J Med Chem, 2018).

Experiments:
ECa-109 cell line = test: Cytotoxicity against human ECA109 cells assessed as cell growth inhibition after 24 hrs by MTT assay; type: functional, cell-based; settings: ECa-109, 24 h
Outline: (§1)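 Cell lines grown to log phase in RPMI-1640 with 10% FBS, penicillin and streptomycin. About 10^5 cells/mL were plated and pre-incubated 24 h at 37 °C in 5% CO2. Compounds were given in DMSO, final ≤2% (v/v). MTT read-out was OD at 490 nm. Triplicate wells per concentration, each assay run ≥3 times. IC50 is 50% OD reduction versus untreated cells, calculated by the Logit method. Cisplatin was the reference.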

[1] = Cytotoxicity against human BGC cells assessed as cell growth inhibition after 24 hrs by MTT assay; type: functional, cell-based; outline: as §1
HT-29 = test: Cytotoxicity against human HT-29 cells assessed as cell growth inhibition after 24 hrs by MTT assay; type: functional, cell-based; settings: HT-29, 24 h; outline: as §1
HepG2 = test: Cytotoxicity against human HepG2 cells assessed as cell growth inhibition after 24 hrs by MTT assay; type: functional, cell-based; settings: HepG2, 24 h; outline: as §1
A-375 = test: Cytotoxicity against human A375 cells assessed as cell growth inhibition after 24 hrs by MTT assay; type: functional, cell-based; settings: A-375, 24 h; outline: as §1
MCF7 = test: Cytotoxicity against human MCF7 cells assessed as cell growth inhibition after 24 hrs by MTT assay; type: functional, cell-based; settings: MCF7, 24 h; outline: as §1
[2] = tested on: Lewis lung carcinoma cell line; test: Cytotoxicity against mouse LLC cells assessed as cell growth inhibition after 24 hrs by MTT assay; type: functional, cell-based; outline: as §1
SK-OV-3 = test: Cytotoxicity against human SKOV3 cells assessed as cell growth inhibition after 24 hrs by MTT assay; type: functional, cell-based; settings: SK-OV-3, 24 h; outline: as §1
769-P = test: Cytotoxicity against human 769-P cells assessed as cell growth inhibition after 24 hrs by MTT assay; type: functional, cell-based; outline: as §1
Mus musculus [3] = test: Neurotoxicity in Kunming mouse assessed as twitch at 5 to 500 mg/kg, ip observed continuously for first 2 hrs, intermittently for next 24 hrs and occasionally thereafter for 14 days; type: toxicity, organism-based; settings: in vivo
Outline: (§2)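 SPF KM mice, 6-8 weeks, 19-22 g, fasted overnight with water available. Single i.p. dose, 5.0 to 500 mg kg-1 in 0.5% CMC-Na, 10 mice per group (5 male, 5 female). Observed for behaviour, neurotoxic signs and deaths, then killed on day 14 and heart, liver and kidneys inspected macroscopically. LD50 derived graphically.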

Sarcoma-180 [4] = test: Antitumor activity against mouse Sarcoma 180 cells implanted in mouse assessed as tumor growth inhibition at 10 mg/kg, ip administered once per day for 7 consecutive days starting from 24 hrs post tumor inoculation and measured on day 21 post tumor inoculation relative to control; type: functional; settings: Sarcoma-180, ip, read-out: TGI
Outline: (§3)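 Tumor cells were harvested from 7-day donor tumors, and 2×10^6 viable cells/mouse were injected s.c. in the armpit. Groups of 10 female mice received i.p. compound daily for 7 days, starting 24 h after inoculation. Controls were vehicle (negative) and CTX 30 mg/kg (positive). Body weight was recorded every 3 days. On day 21 tumors were excised and weighed, and inhibition was calculated as (C−T)/C×100 from mean tumor weights.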

Mus musculus [5] = test: Neurotoxicity in Kunming mouse assessed as supination at 5 to 500 mg/kg, ip observed continuously for first 2 hrs, intermittently for next 24 hrs and occasionally thereafter for 14 days; type: toxicity, organism-based; settings: in vivo; outline: as §2
Mus musculus [6] = test: Hepatotoxicity in Kunming mouse at 5 to 500 mg/kg, ip after 14 days by macroscopic method; type: toxicity, organism-based; settings: in vivo, 336 h
Mus musculus [7] = test: Nephrotoxicity in Kunming mouse at 5 to 500 mg/kg, ip after 14 days by macroscopic method; type: toxicity, organism-based; settings: in vivo, 336 h
Mus musculus [8] = test: Neurotoxicity in Kunming mouse assessed as tremble at 5 to 500 mg/kg, ip observed continuously for first 2 hrs, intermittently for next 24 hrs and occasionally thereafter for 14 days; type: toxicity, organism-based; settings: in vivo; outline: as §2
[9] = tested on: Lewis lung carcinoma cell line; test: Antitumor activity against mouse LLC cells implanted in mouse assessed as tumor growth inhibition at 10 mg/kg, ip administered once per day for 7 consecutive days starting from 24 hrs post tumor inoculation and measured on day 21 post tumor inoculation relative to control; type: functional; settings: read-out: TGI; outline: as §3
Mus musculus [10] = test: Cardiotoxicity in Kunming mouse at 5 to 500 mg/kg, ip after 14 days by macroscopic method; type: toxicity, organism-based; settings: in vivo, 336 h
Mus musculus [11] = test: Acute toxicity in ip dosed Kunming mouse assessed as death at higher dose up to 4 to 8 hrs; type: organism-based; settings: in vivo; outline: as §2
Mus musculus [12] = test: Neurotoxicity in Kunming mouse assessed as jumping behavior at 5 to 500 mg/kg, ip observed continuously for first 2 hrs, intermittently for next 24 hrs and occasionally thereafter for 14 days; type: toxicity, organism-based; settings: in vivo; outline: as §2
[13] = Acute toxicity in ip dosed Kunming mouse observed continuously for first 2 hrs, intermittently for next 24 hrs and occasionally thereafter for 14 days; type: organism-based; settings: in vivo; outline: as §2
Sarcoma-180 [14] = test: Antitumor activity against mouse Sarcoma 180 cells implanted in mouse assessed as tumor growth inhibition at 30 mg/kg, ip administered once per day for 7 consecutive days starting from 24 hrs post tumor inoculation and measured on day 21 post tumor inoculation relative to control; type: functional; settings: Sarcoma-180, ip, read-out: TGI
Outline: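 Tumour cells passaged in mice for 7 days, then 2 × 10^6 viable cells given s.c. into the armpit of female mice, 10 per group. […] CTX at 30 mg kg-1 as reference, vehicle as negative control. Body weight recorded every 3 days. Tumours excised and weighed on day 21. Inhibition = (C − T)/C × 100, using mean tumour weights.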

## CCn1c2cc(OCCCCCCn3c4ccccc4c4ccnc(C)c43)ccc2c2ccnc(C)c21
ECa-109 cell line
  IC50: 61.4 µM
[1]
  IC50: 44.7 µM
HT-29
  IC50: 36.2 µM
HepG2
  IC50: 74.6 µM
A-375
  IC50: 74.6 µM
MCF7
  IC50: 75.2 µM
[2]
  IC50: 51.1 µM
SK-OV-3
  IC50: 11.2 µM
769-P
  IC50: 75.2 µM

## CCCCn1c2cc(OCCCCn3c4ccccc4c4ccnc(C)c43)ccc2c2ccnc(C)c21.Cl
Mus musculus [3]
  Activity: Non-Toxic
Sarcoma-180 [4]
  inhibition in vivo at 10 mg/kg: 53.3%
Mus musculus [5]
  Activity: Non-Toxic
ECa-109 cell line
  IC50: 12.2 µM
Mus musculus [6]
  Activity: Non-Toxic
[1]
  IC50: 33.6 µM
Mus musculus [7]
  Activity: Non-Toxic
Mus musculus [8]
  Activity: Non-Toxic
[9]
  inhibition in vivo at 10 mg/kg: 27.2%
HT-29
  IC50: 16.4 µM
HepG2
  IC50: 15.7 µM
Mus musculus [10]
  Activity: Non-Toxic
Mus musculus [11]
  Activity: Toxic
A-375
  IC50: 14.1 µM
Mus musculus [12]
  Activity: Non-Toxic
[13]
  LD50 at 14 days: 50 mg/kg
MCF7
  IC50: 11.2 µM
[2]
  IC50: 13.3 µM
SK-OV-3
  IC50: 21.7 µM
769-P
  IC50: 15.3 µM

## CCn1c2cc(OCCCCCn3c4ccccc4c4ccnc(C)c43)ccc2c2ccnc(C)c21
ECa-109 cell line
  IC50: 46.6 µM
[1]
  IC50: 35.4 µM
HT-29
  IC50: 14.9 µM
HepG2
  IC50: 112 µM
A-375
  IC50: 31.5 µM
MCF7
  IC50: 56.3 µM
[2]
  IC50: > 100 µM
SK-OV-3
  IC50: 30.8 µM
769-P
  IC50: 70.6 µM

## CCCCn1c2cc(OCCCCCn3c4ccccc4c4ccnc(C)c43)ccc2c2ccnc(C)c21
ECa-109 cell line
  IC50: > 100 µM
[1]
  IC50: > 100 µM
HT-29
  IC50: 10.1 µM
HepG2
  IC50: > 100 µM
A-375
  IC50: 50.8 µM
MCF7
  IC50: > 100 µM
[2]
  IC50: 12.4 µM
SK-OV-3
  IC50: 14.3 µM
769-P
  IC50: 11.6 µM

## CCn1c2cc(OCCCCCCn3c4ccccc4c4ccncc43)ccc2c2ccnc(C)c21
ECa-109 cell line
  IC50: 17.4 µM
[1]
  IC50: 40.7 µM
HT-29
  IC50: 60.3 µM
HepG2
  IC50: > 100 µM
A-375
  IC50: 34.7 µM
MCF7
  IC50: 19 µM
[2]
  IC50: 21.8 µM
SK-OV-3
  IC50: > 100 µM
769-P
  IC50: > 100 µM

## Cc1nccc2c3ccc(OCCCCn4c5ccccc5c5ccnc(C(C)C)c54)cc3n(CCCc3ccccc3)c12
ECa-109 cell line
  IC50: 16.2 µM
[1]
  IC50: 37.8 µM
HT-29
  IC50: 12.1 µM
HepG2
  IC50: 46.2 µM
A-375
  IC50: 23.8 µM
MCF7
  IC50: 14.4 µM
[2]
  IC50: 10.8 µM
SK-OV-3
  IC50: 28.1 µM
769-P
  IC50: 18.5 µM

## Cc1nccc2c3ccccc3n(CCCCOc3ccc4c5ccnc(C)c5n(CCCc5ccccc5)c4c3)c12.Cl
Mus musculus [3]
  Activity: Non-Toxic
Mus musculus [5]
  Activity: Non-Toxic
ECa-109 cell line
  IC50: 9.9 µM
Mus musculus [6]
  Activity: Non-Toxic
[1]
  IC50: 7.4 µM
Mus musculus [7]
  Activity: Non-Toxic
Mus musculus [8]
  Activity: Non-Toxic
HT-29
  IC50: 14.1 µM
HepG2
  IC50: 9.1 µM
Mus musculus [10]
  Activity: Non-Toxic
Sarcoma-180 [14]
  inhibition in vivo at 30 mg/kg: 36.7%
Mus musculus [11]
  Activity: Toxic
A-375
  IC50: 8.4 µM
Mus musculus [12]
  Activity: Non-Toxic
[13]
  LD50 at 14 days: 150 mg/kg
MCF7
  IC50: 4 µM
[2]
  IC50: 4.4 µM
SK-OV-3
  IC50: 13.1 µM
769-P
  IC50: 9.9 µM

## CCCCn1c2cc(OCCCCn3c4ccccc4c4ccncc43)ccc2c2ccnc(C)c21
ECa-109 cell line
  IC50: 21.8 µM
[1]
  IC50: 41.5 µM
HT-29
  IC50: 21.8 µM
HepG2
  IC50: 29.5 µM
A-375
  IC50: 72.4 µM
MCF7
  IC50: 28.8 µM
[2]
  IC50: 38 µM
SK-OV-3
  IC50: 17.3 µM
769-P
  IC50: 22.9 µM

## COc1cc(-c2nccc3c4ccccc4n(CCCCOc4ccc5c6ccnc(C)c6n(CCCc6ccccc6)c5c4)c23)cc(OC)c1OC
ECa-109 cell line
  IC50: 9.7 µM
[1]
  IC50: 18.2 µM
HT-29
  IC50: 3.9 µM
HepG2
  IC50: 24.9 µM
A-375
  IC50: 7.1 µM
MCF7
  IC50: 11.7 µM
[2]
  IC50: 8.7 µM
SK-OV-3
  IC50: 10.3 µM
769-P
  IC50: 14.1 µM

## COc1ccc(-c2nccc3c4ccccc4n(CCCCOc4ccc5c6ccnc(C)c6n(CCCc6ccccc6)c5c4)c23)cc1OC
ECa-109 cell line
  IC50: 9.3 µM
[1]
  IC50: 9.7 µM
HT-29
  IC50: 22.7 µM
HepG2
  IC50: 2.4 µM
A-375
  IC50: 6.7 µM
MCF7
  IC50: 7.2 µM
[2]
  IC50: 6.2 µM
SK-OV-3
  IC50: 8.8 µM
769-P
  IC50: 8.2 µM
